Reference: ChEMBL document CHEMBL2010794, “Discovery of nor-seco himbacine analogs as thrombin receptor antagonists” (Bioorg Med Chem Lett, 2012)
Active and inactive are the calls of the source. The calls are words filed in the database; no cut-off is given here.

Tests used:
[1] = molecular target: T1, Proteinase-activated receptor 1 (Homo sapiens, UniProt P25116); assay: Displacement of [3H]haTRAP from human PAR1 after 1 hr by TopCount scintillation counting
T1 sequence (P25116 whole entry): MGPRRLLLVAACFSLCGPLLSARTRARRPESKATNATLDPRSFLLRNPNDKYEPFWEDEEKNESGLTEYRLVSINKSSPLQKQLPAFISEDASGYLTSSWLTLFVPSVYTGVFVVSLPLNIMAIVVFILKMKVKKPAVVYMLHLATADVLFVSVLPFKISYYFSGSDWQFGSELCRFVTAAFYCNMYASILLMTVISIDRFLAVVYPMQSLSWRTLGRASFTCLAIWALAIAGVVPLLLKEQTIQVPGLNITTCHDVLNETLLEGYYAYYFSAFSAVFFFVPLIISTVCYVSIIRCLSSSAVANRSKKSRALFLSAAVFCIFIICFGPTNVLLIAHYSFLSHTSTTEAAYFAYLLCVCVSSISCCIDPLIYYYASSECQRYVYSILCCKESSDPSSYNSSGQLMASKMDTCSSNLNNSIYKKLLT
In short: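 PAR-1 receptors isolated from human platelets; competition binding against [³H]haTRAP radioligand; values expressed as IC₅₀ (nM).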

[2] = tested on: Cynomolgus monkey; assay: Ex-vivo inhibition of PAR1 in cynomolgus monkey assessed as inhibition of haTRAP-induced platelet aggregation at 3 mg/kg, po at 24 hrs by aggregometry; type: functional; conditions: Macaca fascicularis
In short: (§1)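 Cynomolgus monkeys dosed orally in 20% PEG-HPBCD (hydrochloride salt for the 7a-hydroxy series); blood sampled at various times up to 24 h; haTRAP added to whole blood at 1 µM to trigger aggregation, measured by aggregometer; result given as % reduction in haTRAP-induced aggregation at the stated dose and time.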

[3] = AUC (0 to 6 hrs) in rat at 10 mg/kg, po; type: ADME, organism-based; set-up: time < 6 hr, dose 10 mg/kg, route oral; conditions: plasma
In short: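 Rats given a single 10 mg/kg oral dose in 0.4% methylcellulose; plasma levels followed up to 6 h; AUC from 0 to 6 h reported in ng h/mL.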

[4] = tested on: Cynomolgus monkey; assay: AUC (0 to 24 hrs) in cynomolgus monkey plasma assessed as M+16 hydroxy metabolite at 3 mg/kg, po; type: ADME, organism-based, Macaca fascicularis; set-up: time < 24 hr, dose 3 mg/kg, route oral; conditions: in vivo
[5] = Cmax in cynomolgus monkey plasma at 3 mg/kg, po; type: ADME, organism-based, Macaca fascicularis; set-up: dose 3 mg/kg, route oral
[6] = tested on: Cynomolgus monkey; assay: Ex-vivo inhibition of PAR1 in cynomolgus monkey assessed as inhibition of haTRAP-induced platelet aggregation at 1 mg/kg, po at 24 hrs by aggregometry; type: functional; conditions: Macaca fascicularis; in short: as §1
[7] = AUC (0 to 24 hrs) in cynomolgus monkey plasma at 3 mg/kg, po; type: ADME, organism-based, Macaca fascicularis; set-up: time < 24 hr, dose 3 mg/kg, route oral
[8] = tested on: Liver microsomes; assay: Prodrug activation in rat liver microsomes assessed as (3R,3aR,4S,5R,6S,7aS)-5-ethyl-4-((E)-2-(5-(3-fluorophenyl)pyridin-2-yl)vinyl)-7a-hydroxy-3,6-dimethylhexahydroisobenzofuran-1(3H)-one formation; set-up: species or system Microsome
[9] = tested on: Cynomolgus monkey; assay: Cmax in cynomolgus monkey plasma assessed as M+16 hydroxy metabolite at 3 mg/kg, po; type: ADME, organism-based, Macaca fascicularis; set-up: dose 3 mg/kg, route oral; conditions: in vivo
[10] = tested on: Cynomolgus monkey; assay: Ex-vivo inhibition of PAR1 in cynomolgus monkey assessed as inhibition of haTRAP-induced platelet aggregation at 0.3 mg/kg, po by aggregometry; type: functional, organism-based; set-up: dose 0.3 mg/kg; conditions: Macaca fascicularis; in short: as §1
[11] = tested on: Cynomolgus monkey; assay: Ex-vivo inhibition of PAR1 in cynomolgus monkey assessed as inhibition of haTRAP-induced platelet aggregation at 3 mg/kg, po at 6 hrs by aggregometry; type: functional; conditions: Macaca fascicularis; in short: as §1
[12] = AUC (0 to 24 hrs) in cynomolgus monkey plasma at 1 mg/kg, po; type: ADME, organism-based, Macaca fascicularis; set-up: time < 24 hr, dose 1 mg/kg, route oral
[13] = tested on: Cynomolgus monkey; assay: Ex-vivo inhibition of PAR1 in cynomolgus monkey assessed as inhibition of haTRAP-induced platelet aggregation at 1 mg/kg, po by aggregometry; type: functional, organism-based; set-up: dose 1 mg/kg; conditions: Macaca fascicularis; in short: as §1
[14] = tested on: Cynomolgus monkey; assay: Ex-vivo inhibition of PAR1 in cynomolgus monkey assessed as inhibition of haTRAP-induced platelet aggregation at 1 mg/kg, po up to 6 hrs by aggregometry; type: functional, organism-based; set-up: dose 1 mg/kg; conditions: Macaca fascicularis; in short: as §1
[15] = AUC (0 to 24 hrs) in cynomolgus monkey at 1 mg/kg, po; type: ADME, organism-based, Macaca fascicularis; set-up: time < 24 hr, dose 1 mg/kg, route oral; conditions: plasma

Row | Compound | IC50 ([1]; read-out: IC50) [nM] | AUC(0-t) at 6 h [3] [ng·h/mL] | also measured
1 | CC[C@H]1[C@H](/C=C/c2ccc(-c3ccccc3C)cn2)[C@@H]2[C@@H](C)OC(=O)[C@@H]2C[C@@H]1C | 20 | – | –
2 | CC[C@H]1[C@H](/C=C/c2ccc(-c3ccccc3F)cn2)[C@@H]2[C@@H](C)OC(=O)[C@@H]2C[C@@H]1C | 22 | 852 | inhibition in vivo at 3 mg/kg [2]: 45%
3 | CC[C@H]1[C@H](/C=C/c2ccc(-c3cccc(C#N)c3)cn2)[C@@H]2[C@@H](C)OC(=O)[C@@H]2C[C@@H]1C | 21 | – | –
4 | CC[C@H]1[C@H](/C=C/c2ccc(-c3cccc(F)c3)cn2)[C@@H]2[C@@H](C)OC(=O)[C@@H]2C[C@@H]1C | 15 | 230 | AUC [4]: 1400 ng·h/mL; inhibition in vivo at 3 mg/kg [2]: 100%; Cmax [5]: 62 ng/mL; inhibition in vivo at 1 mg/kg [6]: 69%; AUC(0-t) at 24 h [7]: 451 ng·h/mL; Drug metabolism [8]: Active; Cmax [9]: 98 ng/mL
5 | CC[C@H]1[C@H](/C=C/c2ccc(-c3cccc(C#N)c3)cn2)[C@@H]2[C@@H](C)OC(=O)[C@]2(O)C[C@@H]1C | 20 | 1080 | –
6 | CC[C@H]1[C@H](/C=C/c2ccc(-c3cccc(C)c3)cn2)[C@@H]2[C@@H](C)OC(=O)[C@@H]2C[C@@H]1C | 45 | – | –
7 | CC[C@H]1[C@H](/C=C/c2ccc(-c3ccccc3OC)cn2)[C@@H]2[C@@H](C)OC(=O)[C@]2(O)C[C@@H]1C | 8.1 | 168 | –
8 | CC[C@H]1[C@H](/C=C/c2ccc(-c3ccccc3)cn2)[C@@H]2[C@@H](C)OC(=O)[C@]2(O)C[C@@H]1C [listing 1 of 2 here] | – | – | inhibition [2]: Active; inhibition [10]: Active
9 | CC[C@H]1[C@H](/C=C/c2ccc(-c3ccoc3)cn2)[C@@H]2[C@@H](C)OC(=O)[C@]2(O)C[C@@H]1C.Cl | – | – | inhibition in vivo at 3 mg/kg [2]: 35%; AUC(0-t) at 24 h [7]: 4110 ng·h/mL
10 | CC[C@H]1[C@H](/C=C/c2ccc(-c3ccsc3)cn2)[C@@H]2[C@@H](C)OC(=O)[C@]2(O)C[C@@H]1C.Cl | – | – | inhibition in vivo at 3 mg/kg [2]: 90%; AUC(0-t) at 24 h [7]: 4740 ng·h/mL
11 | CC[C@H]1[C@H](/C=C/c2ccc(-c3ccoc3)cn2)[C@@H]2[C@@H](C)OC(=O)[C@]2(O)C[C@@H]1C | 8.6 | 148 | –
12 | CC[C@H]1[C@H](/C=C/c2ccc(-c3ccsc3)cn2)[C@@H]2[C@@H](C)OC(=O)[C@]2(O)C[C@@H]1C | 4.6 | 397 | –
13 | CC[C@H]1[C@H](/C=C/c2ccc(-c3cccc(Cl)c3Cl)cn2)[C@@H]2[C@@H](C)OC(=O)[C@@H]2C[C@@H]1C | 13 | 1150 | AUC [4]: 813 ng·h/mL; inhibition in vivo at 3 mg/kg [2]: 95%; AUC(0-t) at 24 h [7]: 573 ng·h/mL
14 | CC[C@H]1[C@H](/C=C/c2ccc(-c3cccc(C)c3)cn2)[C@@H]2[C@@H](C)OC(=O)[C@]2(O)C[C@@H]1C.Cl | – | – | AUC(0-t) at 24 h [7]: 2770 ng·h/mL; inhibition in vivo at 3 mg/kg [11]: 100%
15 | CC[C@H]1[C@H](/C=C/c2ccc(-c3cccc(C#N)c3)cn2)[C@@H]2[C@@H](C)OC(=O)[C@]2(O)C[C@@H]1C.Cl | – | – | AUC(0-t) at 24 h [12]: 6280 ng·h/mL; inhibition in vivo at 1 mg/kg [6]: 60%
16 | CC[C@H]1[C@H](/C=C/c2ccc(-c3cccc(OC)c3)cn2)[C@@H]2[C@@H](C)OC(=O)[C@]2(O)C[C@@H]1C.Cl | – | – | AUC(0-t) at 24 h [12]: 1210 ng·h/mL
17 | CC[C@H]1[C@H](/C=C/c2ccc(-c3ccccc3C)cn2)[C@@H]2[C@@H](C)OC(=O)[C@]2(O)C[C@@H]1C | 33 | 3160 | –
18 | CC[C@H]1[C@H](/C=C/c2ccc(-c3cc(Cl)ccc3Cl)cn2)[C@@H]2[C@@H](C)OC(=O)[C@@H]2C[C@@H]1C | 513 | – | –

Row | Compound | IC50 ([1]; read-out: IC50) [nM] | AUC(0-t) at 6 h [3] [ng·h/mL] | also measured
19 | CC[C@H]1[C@H](/C=C/c2ccc(-c3ccccc3)cn2)[C@@H]2[C@@H](C)OC(=O)[C@@H]2C[C@@H]1C | 8.8 | 672 | –
20 | CC[C@H]1[C@H](/C=C/c2ccc(-c3cccc(OC)c3)cn2)[C@@H]2[C@@H](C)OC(=O)[C@]2(O)C[C@@H]1C [listing 1 of 2 here] | – | – | inhibition [13]: inactive
21 | CC[C@H]1[C@H](/C=C/c2ccc(-c3ccccc3Cl)cn2)[C@@H]2[C@@H](C)OC(=O)[C@@H]2C[C@@H]1C | 25 | – | –
22 | CC[C@H]1[C@H](/C=C/c2ccc(-c3ccccc3)cn2)[C@@H]2[C@@H](C)OC(=O)[C@]2(O)C[C@@H]1C [listing 2 of 2 here] | 6.4 | 3300 | –
23 | CC[C@H]1[C@H](/C=C/c2ccc(-c3cccc(OC)c3)cn2)[C@@H]2[C@@H](C)OC(=O)[C@]2(O)C[C@@H]1C [listing 2 of 2 here] | 18 | 2440 | –
24 | CC[C@H]1[C@H](/C=C/c2ccc(-c3cccc(Cl)c3)cn2)[C@@H]2[C@@H](C)OC(=O)[C@@H]2C[C@@H]1C | 28 | – | –
25 | CC[C@H]1[C@H](/C=C/c2ccc(-c3ccccc3C)cn2)[C@@H]2[C@@H](C)OC(=O)[C@]2(O)C[C@@H]1C.Cl | – | – | AUC(0-t) at 24 h [7]: 2720 ng·h/mL; inhibition in vivo at 3 mg/kg [11]: 55%
26 | CC[C@H]1[C@H](/C=C/c2ccc(-c3cccnc3)cn2)[C@@H]2[C@@H](C)OC(=O)[C@]2(O)C[C@@H]1C [listing 1 of 2 here] | 49 | 1900 | –
27 | CC[C@H]1[C@H](/C=C/c2ccc(-c3ccc(OC)cc3)cn2)[C@@H]2[C@@H](C)OC(=O)[C@]2(O)C[C@@H]1C | 451 | – | –
28 | CC[C@H]1[C@H](CCc2ccc(-c3cccc(C(F)(F)F)c3)cn2)[C@@H]2[C@@H](C)OC(=O)[C@@H]2C[C@@H]1C | 225 | – | –
29 | CC[C@H]1[C@H](/C=C/c2ccc(-c3cccc(C)c3)cn2)[C@@H]2[C@@H](C)OC(=O)[C@]2(O)C[C@@H]1C | 35 | 203 | –
30 | CC[C@H]1[C@H](/C=C/c2ccc(N3CCCC3)cn2)[C@@H]2[C@@H](C)OC(=O)[C@]2(O)C[C@@H]1C [listing 1 of 2 here] | 64 | 486 | –
31 | CC[C@H]1[C@H](/C=C/c2ccc(N3CCCC3)cn2)[C@@H]2[C@@H](C)OC(=O)[C@]2(O)C[C@@H]1C [listing 2 of 2 here] | – | – | inhibition in vivo at 3 mg/kg [11]: 100%
32 | CC[C@H]1[C@H](/C=C/c2ccc(-c3cccnc3)cn2)[C@@H]2[C@@H](C)OC(=O)[C@]2(O)C[C@@H]1C [listing 2 of 2 here] | – | – | inhibition in vivo at 3 mg/kg [2]: 45%
33 | CC[C@H]1[C@H](/C=C/c2ccc(-c3cccc(F)c3)cn2)[C@@H]2[C@@H](C)OC(=O)[C@]2(O)C[C@@H]1C | 27 | 1140 | inhibition [14]: Active; inhibition in vivo at 3 mg/kg [2]: 100%; AUC(0-t) at 24 h [15]: 4280 ng·h/mL
34 | CC[C@H]1[C@H](/C=C/c2ccc(-c3cccc(C(F)(F)F)c3)cn2)[C@@H]2[C@@H](C)OC(=O)[C@@H]2C[C@@H]1C | 24 | – | –
35 | CC[C@H]1[C@H](/C=C/c2ccc(-c3ccc(C#N)cc3)cn2)[C@@H]2[C@@H](C)OC(=O)[C@]2(O)C[C@@H]1C | – | – | IC50 [1]: Not Active
